Calls of active or inactive are those of the source. The calls are words filed in the database; no cut-off is given here. Starred links: 1 amine or outer side, 2 acyl side, 3 side chain; linkers in the order of their positions; H or OH if unused. Positions of bridges follow the written chain, without caps; N, C: chain ends. Non-standard residues stand in square brackets, D forms with d. Residues, ends and D or L forms follow the SMILES beside them. *: point of attachment. X2 = O=C(CCCC[C@@H]1SC[C@@H]2NC(=O)N[C@@H]21)NCCCOCCOCCOCCCN*; X67 = O=C(O)CCNC(=S)NCCCC[C@H](N[*:1])C(=O)[*:2]; X1 = O=C(O)[C@H](CC(=O)*)Sc1ccc2ccccc2c1; Suberoyl = O=C(CCCCCCC(=O)[*:2])[*:1]; β3hR = N=C(N)NCCC[C@H](N)CC(=O)O; Suc = O=C(CCC(=O)[*:2])[*:1]; Bz = O=C(c1ccccc1)*

The source of these data is ChEMBL document CHEMBL4033793, “Potent and Selective Inhibitors of Human Sirtuin 5” (J Med Chem, 2018).

Experiment [1] has as its target T1, NAD-dependent protein deacylase sirtuin-5, mitochondrial (Homo sapiens, UniProt Q9NXA8). As to the kind of experiment: Inhibition of human recombinant N-terminal Strep2-tagged SIRT5 expressed in Escherichia coli BL21 (DE3) using Abz-GVLK(glutaryl)AY(NO2)GV-NH2 as substrate in presence of NAD+ by fluorescence assay.
Target sequence in this assay (Q9NXA8 whole entry): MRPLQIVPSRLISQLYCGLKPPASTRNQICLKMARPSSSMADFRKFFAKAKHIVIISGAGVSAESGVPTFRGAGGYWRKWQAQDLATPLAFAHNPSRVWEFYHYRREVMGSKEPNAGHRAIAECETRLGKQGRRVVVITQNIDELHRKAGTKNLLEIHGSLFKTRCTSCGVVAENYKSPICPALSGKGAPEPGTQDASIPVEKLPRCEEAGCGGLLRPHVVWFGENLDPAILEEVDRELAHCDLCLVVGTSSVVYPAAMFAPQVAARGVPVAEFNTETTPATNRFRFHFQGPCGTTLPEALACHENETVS
The target in experiment [2] is T2, NAD-dependent protein deacetylase sirtuin-1 (Homo sapiens) (UniProt Q96EB6).
T2 sequence (whole entry): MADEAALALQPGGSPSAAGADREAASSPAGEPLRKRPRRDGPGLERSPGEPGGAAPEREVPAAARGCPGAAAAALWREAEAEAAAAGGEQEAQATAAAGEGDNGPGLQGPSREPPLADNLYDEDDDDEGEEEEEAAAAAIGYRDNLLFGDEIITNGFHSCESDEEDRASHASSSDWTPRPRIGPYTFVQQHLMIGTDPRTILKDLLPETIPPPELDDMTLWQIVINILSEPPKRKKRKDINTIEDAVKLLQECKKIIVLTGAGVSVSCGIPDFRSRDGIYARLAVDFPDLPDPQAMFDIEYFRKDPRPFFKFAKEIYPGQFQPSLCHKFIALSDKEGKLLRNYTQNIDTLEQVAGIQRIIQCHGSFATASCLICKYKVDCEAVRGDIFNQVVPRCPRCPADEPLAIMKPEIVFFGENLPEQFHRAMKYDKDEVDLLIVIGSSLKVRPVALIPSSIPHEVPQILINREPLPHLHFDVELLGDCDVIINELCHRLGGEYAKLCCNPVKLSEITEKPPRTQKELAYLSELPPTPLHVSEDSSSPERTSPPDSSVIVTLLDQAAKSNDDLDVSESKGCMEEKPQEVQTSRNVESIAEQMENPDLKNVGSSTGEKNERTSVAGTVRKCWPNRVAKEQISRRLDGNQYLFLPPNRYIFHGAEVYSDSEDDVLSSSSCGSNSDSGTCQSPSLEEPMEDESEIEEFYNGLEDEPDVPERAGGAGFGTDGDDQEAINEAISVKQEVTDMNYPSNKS
As to the kind of experiment: Inhibition of SIRT1 (unknown origin) up to 50 uM using Bz-GVLK(acetyl)EYGV-NH2 as substrate after 8 mins by HPLC analysis. Put shortly: (§1)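 HPLC activity assay at 37°C with 0 or 50 µM inhibitor, 500 µM NAD+, 5% DMSO, 0.1 µM enzyme and 50 µM substrate, in 20 mM Tris, 150 mM NaCl, 5 mM MgCl2, pH 7.8. Incubation 8 min for SIRT1-3 and 6 min for SIRT6. Stopped with TFA-water (1:9), then analysed by reversed-phase HPLC with detection at 260 nm.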

Experiment [3] addresses T3, NAD-dependent protein deacetylase sirtuin-2 (Homo sapiens) (UniProt Q8IXJ6).
T3 sequence (whole entry): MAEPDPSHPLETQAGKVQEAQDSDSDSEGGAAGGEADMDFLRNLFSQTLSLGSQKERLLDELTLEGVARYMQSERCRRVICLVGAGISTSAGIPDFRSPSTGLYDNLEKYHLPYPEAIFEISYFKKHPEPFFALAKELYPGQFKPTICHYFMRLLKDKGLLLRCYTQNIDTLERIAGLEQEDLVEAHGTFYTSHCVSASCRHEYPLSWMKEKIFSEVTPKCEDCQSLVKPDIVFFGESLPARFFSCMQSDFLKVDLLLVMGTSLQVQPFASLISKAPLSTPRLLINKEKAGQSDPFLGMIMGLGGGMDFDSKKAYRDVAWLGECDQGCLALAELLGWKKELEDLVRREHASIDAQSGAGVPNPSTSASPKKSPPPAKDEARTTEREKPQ
The experiment is described as follows: Inhibition of SIRT2 (unknown origin) up to 50 uM using Bz-GVLK(acetyl)EYGV-NH2 as substrate after 8 mins by HPLC analysis. Put shortly: as §1

Experiment [4] has as its target T4, NAD-dependent protein deacetylase sirtuin-3, mitochondrial (Homo sapiens) (UniProt Q9NTG7).
T4 sequence (whole entry): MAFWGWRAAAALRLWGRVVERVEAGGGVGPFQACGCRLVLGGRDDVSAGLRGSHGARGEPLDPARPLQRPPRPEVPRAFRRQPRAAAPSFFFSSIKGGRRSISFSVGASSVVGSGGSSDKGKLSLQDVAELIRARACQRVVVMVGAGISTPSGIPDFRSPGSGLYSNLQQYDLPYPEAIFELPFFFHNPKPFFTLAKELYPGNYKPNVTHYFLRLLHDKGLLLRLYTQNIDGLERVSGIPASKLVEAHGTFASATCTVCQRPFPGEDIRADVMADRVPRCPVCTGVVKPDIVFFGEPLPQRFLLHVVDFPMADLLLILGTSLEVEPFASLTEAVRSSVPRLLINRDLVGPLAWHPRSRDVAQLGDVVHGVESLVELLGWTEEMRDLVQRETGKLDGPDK
The experiment is described as follows: Inhibition of SIRT3 (unknown origin) up to 50 uM using Bz-GVLK(acetyl)EYGV-NH2 as substrate after 8 mins by HPLC analysis. Put shortly:
as §1

Experiment [5] concerns the target NAD-dependent protein deacylase sirtuin-6 (Homo sapiens) (UniProt Q8N6T7). As to the kind of experiment: Inhibition of SIRT6 (unknown origin) up to 50 uM using Ac-EALPKK(myristoyl)TGGNH2 as substrate after 6 mins by HPLC analysis. Put shortly:
as §1

In experiment [6] the target is T1, NAD-dependent protein deacylase sirtuin-5, mitochondrial. As to the kind of experiment: Binding affinity to human N-terminal biotinylated SIRT5 by surface plasmon resonance spectroscopy. The method in brief:
(§2)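 Surface plasmon resonance: N-terminally biotinylated Sirt5 (biotinylated via Trypsiligase) immobilized on a streptavidin-coated sensor chip at about 1800 RU. Biotinylated ligand injected at 50 nM in PBS (4 mM KH2PO4, 16 mM Na2HPO4, 115 mM NaCl, pH 7.4). Kinetic constants and affinity obtained by fitting to a 1:1 Langmuir binding model.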
A general note: SPR reads the build-up and loss of mass on a sensor chip optically.
Target sequence in this assay (Q9NXA8 whole entry): as the sequence (Q9NXA8 whole entry) above

Experiment [7] shares this target. As to the kind of experiment: Inhibition of recombinant human N-terminal His-tagged SIRT5 (34 to 269 residues) expressed in Escherichia coli Transetta(DE3) cells using Benzyl Lys(Succinyl)-AMC substrate after 2 hrs by fluorescence assay.
Target sequence in this assay (Q9NXA8 whole entry): as the sequence (Q9NXA8 whole entry) above
Experiment [8] shares this target. As to the kind of experiment: Inhibition of human SIRT5.
Target sequence in this assay (Q9NXA8 whole entry): as the sequence (Q9NXA8 whole entry) above
Experiment [9] shares this target. The experiment is described as follows: Binding affinity to human N-terminal biotinylated SIRT5 assessed as dissociation rate constant by surface plasmon resonance spectroscopy. Put shortly: as §2
Target sequence in this assay (Q9NXA8 37-310 limits assumed): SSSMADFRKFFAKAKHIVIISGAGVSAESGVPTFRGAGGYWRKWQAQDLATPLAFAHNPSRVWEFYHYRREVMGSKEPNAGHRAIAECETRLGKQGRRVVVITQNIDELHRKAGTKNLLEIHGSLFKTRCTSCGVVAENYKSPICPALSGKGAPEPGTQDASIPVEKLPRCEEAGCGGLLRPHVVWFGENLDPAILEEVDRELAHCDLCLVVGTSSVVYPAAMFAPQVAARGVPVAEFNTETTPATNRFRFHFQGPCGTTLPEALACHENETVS
The target is the same in experiment [10]. As to the kind of experiment: Binding affinity to human recombinant N-terminal strep2-tagged SIRT5 expressed in Escherichia coli BL21 (DE3) at 100 uM by SDS-PAGE/LC-MS based pull down assay. The method in brief: (§3)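 Streptavidin agarose (0.5 ml bed volume) loaded with biotinylated inhibitor (100 µM in PBS) for 30 min, then washed with PBST. Bound protein eluted with 200 mM NaOH; eluates analysed by SDS-PAGE and LC-MS.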
Target sequence in this assay (Q9NXA8 37-310 limits assumed): as above

Experiment [11] has as its target T3, NAD-dependent protein deacetylase sirtuin-2 (Homo sapiens). As to the kind of experiment: Binding affinity to human recombinant N-terminal strep2-tagged SIRT2 (43 to 356 residues) expressed in Escherichia coli BL21 (DE3) at 100 uM by SDS-PAGE/LC-MS based pull down assay. Put shortly:
as §3

In experiment [12] the target is T4, NAD-dependent protein deacetylase sirtuin-3, mitochondrial (Homo sapiens). The experiment is described as follows: Binding affinity to human recombinant N-terminal strep2-tagged SIRT3 (114 to 380 residues) expressed in Escherichia coli BL21 (DE3) at 100 uM by SDS-PAGE/LC-MS based pull down assay. Put shortly: as §3
Experiment [13] deals with T1, NAD-dependent protein deacylase sirtuin-5, mitochondrial. As to the kind of experiment: Competitive inhibition of human recombinant N-terminal Strep2-tagged SIRT5 expressed in Escherichia coli BL21 (DE3) using Abz-GVLK(glutaryl)AY(NO2)GV-NH2 as substrate in presence of NAD+ by fluorescence assay. Put shortly:
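Continuous trypsin-coupled fluorescence assay at 37°C: 10 nM SIRT5, 500 µM NAD+, 500 nM trypsin, 5% DMSO, 0.025-5 µM substrate, 0.01-20 µM inhibitor. Buffer: 20 mM Tris, 150 mM NaCl, 5 mM MgCl2, pH 7.8. Excitation 320 nm, emission 420 nm. Measured in duplicate; IC50 determined at 0.03 µM substrate by log(inhibitor) vs normalized response fit.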
Target sequence in this assay (Q9NXA8 whole entry): as the sequence (Q9NXA8 whole entry) above

The target is the same in experiment [14]. The experiment is described as follows: Inhibition of SIRT5 (unknown origin) using GGQSLK[succ]FGKG as substrate after 30 mins.
Target sequence in this assay (Q9NXA8 whole entry): as above

Sequence of NAD-dependent protein deacylase sirtuin-6 (Homo sapiens) (Q8N6T7 whole entry): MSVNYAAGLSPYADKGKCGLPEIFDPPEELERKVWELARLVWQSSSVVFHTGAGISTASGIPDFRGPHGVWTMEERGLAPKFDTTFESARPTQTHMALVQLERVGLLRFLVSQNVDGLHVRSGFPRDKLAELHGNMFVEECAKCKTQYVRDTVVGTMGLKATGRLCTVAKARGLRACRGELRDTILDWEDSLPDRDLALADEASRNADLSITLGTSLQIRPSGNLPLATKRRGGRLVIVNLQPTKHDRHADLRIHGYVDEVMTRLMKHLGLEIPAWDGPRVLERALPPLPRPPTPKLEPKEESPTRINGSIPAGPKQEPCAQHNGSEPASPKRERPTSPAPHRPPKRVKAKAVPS

As for `CC(C)C[C@H](NC(=O)[C@@H](NC(=O)CNC(=O)c1ccccc1)C(C)C)C(=O)N[C@@H](CCCCNC(=O)C[C@H](Sc1ccc2ccccc2c1)C(=O)O)C(=O)N[C@@H](CCC(=O)O)C(=O)N[C@@H](Cc1ccc(O)cc1)C(=O)NCC(=O)N[C@H](C(N)=O)C(C)C` (Bz-GVLK(X1)EYGV-NH2), the IC50 (as a rule, the point on the concentration scale where inhibition reaches its midpoint) in [1] amounted to 30.3 nM. Further, the inhibition entry in [2], in experiment [3], in experiment [4] and in experiment [5] was “inactive” each time. Besides, the Kd (commonly the equilibrium constant for the complex coming apart) in experiment [6] is 0.01 nM.

For the compound `N#C/C(=C\c1ccc(-c2ccc(C(=O)O)cc2)o1)C(=O)Nc1ccc(C#N)c(F)c1`, the IC50 in experiment [7] came to 5600 nM.

For `CC(=O)N[C@H]1CCCCNC(=O)CCCCCCC(=O)NCCCC[C@@H](C(=O)N[C@H](C(N)=O)[C@@H](C)O)NC(=O)[C@H](CCCCNC(=S)NCCC(=O)O)NC(=O)C[C@H](CCCNC(=N)N)NC1=O` (Ac-K[β3hR][X67]KT-NH2; linker 1-4 via Suberoyl), the IC50 in [8] stood at 7500 nM.

On to `CC(C)C[C@H](NC(=O)[C@@H](NC(=O)CNC(=O)CCC(=O)NCCCOCCOCCOCCCNC(=O)CCCC[C@@H]1SC[C@@H]2NC(=O)N[C@@H]21)C(C)C)C(=O)N[C@@H](CCCCNC(=O)C[C@H](Sc1ccc2ccccc2c1)C(=O)O)C(=O)N[C@@H](CCC(=O)O)C(=O)N[C@@H](Cc1ccc(O)cc1)C(=O)NCC(=O)N[C@H](C(N)=O)C(C)C` ({X2-Suc}-GVLK(X1)EYGV-NH2), for which the half-inhibitory concentration (IC50) in experiment [1] came to 19.1 nM. Further, the koff (as a rule, the rate constant with which the complex falls apart) in experiment [9] worked out at 0.00015 s⁻¹. The Kd in experiment [6] was found to be 0.12 nM. Besides, the outcome in experiment [10] was Active. The outcome in [11] and in experiment [12] was inactive. For the same compound, in experiment [13], the Ki (in general, a measure of affinity in units of concentration, obtained from inhibition or displacement) was determined as 13.6 nM.

With `O=C1c2c(O)cccc2Cc2cccc(O)c21` [ANTHRALIN], the values for the IC50 in experiment [1] and in [14] were 453000 nM and 100 nM, respectively.
